We go through 14 compounds from PubChem BioAssay.

The term inhibition denotes the relative decrease from the control value, in per cent.

The source made the active and inactive calls.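 How the source made its calls, unless noted: active means fluorescence slope higher than the sample average by over 3 SD (cut at about -0.22 in these data, passing the limit was not always enough); inactive means the rest.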

The nature of test [1]: inhibitors of TNFa-induced NFkB p65 translocation, primary screen, imaging, HUVEC, MLSMR starter and 10KST1 sets (AID 438;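 active means inhibition above 20% together with a positive visual image hit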;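 further: compound added about 3h40 before a 20 min TNFalpha stimulation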;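 on inhibition: signal is the nuclear over cytoplasmic p65 intensity ratio per well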). The conditions noted are these: HUVEC TNFa-induced p65 nuclear translocation; cell count: measured here: nuclei count (cytotoxicity indicator), at 2.08 µM; inhibition: at 2 µM, stronger effect = higher value, 0% TNFa-plus-vehicle, 100% no-TNFa wells.
Test [2] is described as follows: reduction of polyQ htt aggregates in cells – imaging, exon1htt(103Q)mCFP cells, high-content imaging, primary screen (AID 483;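 active means visual image review flags a hit and inhibition of aggregation exceeds 20%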;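 further: compound exposure lasted 3 days before fixation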;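 on nuclei count: percent of the per-plate median nuclei count of sample wells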). The following applies: exon1htt(103Q)mCFP cell line, aggregate imaging, at 2 µM; inhibition of aggregation: stronger effect = higher value; nuclei count: measured here: cell count, toxicity.
The nature of test [3]: endothelial E-selectin expression blockers – imaging, HUVEC, immunofluorescence, MLSMR starter and 10KST1 sets, primary screen (AID 487;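 active means visually confirmed hit in the image check and inhibition above 20%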;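 on inhibition: signal is fraction of cell area covered by stained E-selectin grains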;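 on nuclei count: 100% = median nuclei count of all wells on the same plate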). The conditions noted are these: HUVEC TNFalpha-induced E-selectin immunofluorescence imaging, at 2 µM; inhibition: stronger effect = higher value; nuclei count: measured here: cell number, toxicity.
The target of test [4] is Voltage-gated potassium channel subunit beta-2 (Rattus norvegicus) (UniProt P62483). The test can be described thus: inhibitors of rat Kvbeta2 reductase activity – biochemical, NADPH fluorescence, primary screen (AID 622).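 Further: slope of raw intensity against log time taken from 70 to 1610 s.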 The conditions noted are these: recombinant KvBeta, 4-cyanobenzaldehyde reduction, at 10 µM, stronger effect = higher value.
For test [5] the target is unchanged. The test can be described thus: enhancers of rat Kvbeta2 NADPH turnover – biochemical, NADPH fluorescence, primary screen (AID 623;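 active means NADPH fluorescence slope more negative than the mean of all samples by about 3 SD, 99.7% confidence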;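 further: fluorescence intensity change per second fitted from 20 to 320 s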). The conditions noted are these: Recombinant KvBeta, NADPH fluorescence decrease slope, 10 min; at 10 µM; stronger effect = lower value.
The target in test [6] is Muscarinic acetylcholine receptor M4 (Homo sapiens) (UniProt P08173). In words: M4-linked GIRK flux change, two-sided – cell-based, HEK293 M4/GIRK, thallium flux, BTC-AM, M4 allosteric agonist project, primary screen (AID 625;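 active means fluorescence slope after compound addition differing from the mean of all tested samples at 99.7% confidence, mostly higher but some lower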;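 further: thallium influx through GIRK channels coupled to M4 in HEK293 cells with BTC-AM dye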). The conditions noted are these: at 10 µM, actives lie on both sides. Put shortly:
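Material: M4/GIRK1/GIRK2 stable HEK293 cell line. Medium: pH 7.3 thallium assay buffer. Dosing: single compound concentration, 10 µM final. Schedule: 1 h dye loading, 2 min kinetic read. Measured by: kinetic fluorescence with BTC-AM dye. Read-out: post-addition slope, 15–24 s, of baseline-normalized fluorescence. Benchmarks: carbachol and DMSO controls.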

A short description of test [7]: blockers of RIG-like receptor reporter activation – cell-based, Sendai virus stimulus, luciferase, 10K MLSCN set, TLR/RLR signaling modifier project, primary screen (AID 602276;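 active means inhibition at or above 50% at 10 µM; inactive means inhibition below 50%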;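 further: firefly luciferase from ISG56 promoter only with Renilla not read in this screen; 0% = Sendai virus plus DMSO and 100% = medium plus DMSO without virus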). The following applies: HEK293 RL24 IRF3 luciferase reporter, at 10 µM, stronger effect = higher value. Background: Reporter assays use an easily measured gene product as a stand-in for the process of interest.

Test [8] can be described thus: TLR3 IRF3 reporter activation blockers – cell-based, poly I:C stimulus, luciferase, 10K MLSCN set, primary screen (AID 602277;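 active means inhibition of the reporter signal at or above 50%; inactive means inhibition below 50%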). The following applies: HEK293-TLR3 RL24 IRF3 luciferase reporter, at 10 µM, stronger effect = higher value.

Voltage-gated potassium channel subunit beta-2 (Rattus norvegicus), sequence (P62483 whole entry, looked up): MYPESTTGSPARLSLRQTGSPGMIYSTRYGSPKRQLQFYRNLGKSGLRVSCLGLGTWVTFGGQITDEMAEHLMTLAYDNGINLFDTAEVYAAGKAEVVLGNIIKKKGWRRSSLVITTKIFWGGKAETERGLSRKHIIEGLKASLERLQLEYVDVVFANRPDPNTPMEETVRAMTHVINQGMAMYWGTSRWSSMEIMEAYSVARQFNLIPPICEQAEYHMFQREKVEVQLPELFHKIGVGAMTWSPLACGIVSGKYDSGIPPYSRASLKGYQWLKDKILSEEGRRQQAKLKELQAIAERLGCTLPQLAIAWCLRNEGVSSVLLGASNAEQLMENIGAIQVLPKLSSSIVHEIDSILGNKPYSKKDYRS
Muscarinic acetylcholine receptor M4 (Homo sapiens), sequence (P08173 whole entry, looked up): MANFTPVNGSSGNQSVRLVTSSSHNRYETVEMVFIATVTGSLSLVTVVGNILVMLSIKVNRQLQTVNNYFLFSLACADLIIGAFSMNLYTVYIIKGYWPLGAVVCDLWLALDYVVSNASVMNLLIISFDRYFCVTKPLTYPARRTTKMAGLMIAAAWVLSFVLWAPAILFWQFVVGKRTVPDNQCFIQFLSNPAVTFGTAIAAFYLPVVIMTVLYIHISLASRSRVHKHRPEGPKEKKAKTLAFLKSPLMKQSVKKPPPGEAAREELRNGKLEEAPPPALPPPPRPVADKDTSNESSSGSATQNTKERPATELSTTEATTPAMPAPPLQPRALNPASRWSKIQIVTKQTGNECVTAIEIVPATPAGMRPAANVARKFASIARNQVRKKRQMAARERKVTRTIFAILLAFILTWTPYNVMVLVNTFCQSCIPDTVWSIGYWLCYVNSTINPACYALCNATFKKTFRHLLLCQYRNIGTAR

For the compound `CC(C)(C)OC(=O)N1CCC(C(=O)N[C@H](Cc2ccccc2)C(=O)O)CC1`, in test [1], the cell count stood at 523. Further, the inhibition in test [1] was -7.8% (inactive); in test [3] it was -11.8% (inactive); in test [7], 15.3% (inactive); in test [8], 18.1% (inactive). Also, the inhibition of aggregation in test [2] was 19.6% (inactive). For the same compound, the nuclei count in test [2] was found to be 85.5%; in test [3], 89.3%. Besides, the fluorescence slope was -0.323 (inactive) in test [4] and 0.00514 (inactive) in test [6]. Moreover, the NADPH fluorescence slope in test [5] is -5.3e-05 (inactive).
As for `CCCn1c(NCc2cc(C)ccc2O)nc2ccccc21`, the cell count in test [1] was found to be 369. Further, the inhibition in test [1] was 1.4% (inactive); in test [3], -16.5% (inactive); in test [7] it was 18.7% (inactive); in test [8] it was 19.5% (inactive). Further, in test [2], the inhibition of aggregation is 4.3% (inactive). Also, the values for the nuclei count in test [2] and in test [3] were 82.1% and 49.2%, respectively. Moreover, the fluorescence slope in test [4] is -0.522 (inactive); in test [6] it was 0.00499 (inactive). Also, in test [5], the NADPH fluorescence slope is 6.3e-06 (inactive).
For the compound `CSc1nc(N2CCOCC2)c2c(c1C#N)CCCCC2`, the cell count in test [1] was 690. The inhibition in test [1] is -11.9% (inactive); in test [3] it was -4.6% (inactive); in test [7] it was 23% (inactive); in test [8] it was 27.5% (inactive). For the same compound, the inhibition of aggregation in test [2] is -18.9% (inactive). Besides, the nuclei count amounted to 117% in test [2] and 111% in test [3]. The results for the fluorescence slope in test [4] and in test [6] were -0.579 (inactive) and 0.00519 (inactive), respectively. The NADPH fluorescence slope in test [5] is 2.1e-05 (inactive).
For `CC1(C)Cc2noc(N)c2C(C)(C)N1O`, the cell count in test [1] is 762. Also, the inhibition in test [1] was -11.6% (inactive); in test [3], -81.1% (inactive); in test [7], 13.8% (inactive); in test [8], 22.1% (inactive). The inhibition of aggregation in test [2] was -36.8% (inactive). Further, the results for the nuclei count in test [2] and in test [3] were 118% and 110%, respectively. The fluorescence slope in test [4] was -0.39 (inactive); in test [6] it was 0.00626 (inactive). In addition, the NADPH fluorescence slope in test [5] was 4.7e-05 (inactive).
As for `Cn1c(=O)[nH]c(=O)c2[nH]c(CN3CCN(C(=O)c4ccco4)CC3)nc21`, the cell count in test [1] was 418. The inhibition is -2.3% (inactive) in test [1], -5.3% (inactive) in test [3], 1.74% (inactive) in test [7] and 11% (inactive) in test [8]. Besides, the inhibition of aggregation in test [2] is -1.2% (inactive). Also, the nuclei count in test [2] came to 124%; in test [3], 131%. Besides, the fluorescence slope in test [4] is -0.54 (inactive); in test [6], 0.00483 (inactive). In test [5], the NADPH fluorescence slope is -1.3e-05 (inactive).
`Cc1ccsc1C1C2=C(CCCC2=O)Nc2ncnn21` (centres undefined): in test [1], the cell count is 266. Moreover, the inhibition in test [1] is -3.8% (inactive); in test [3], -2.9% (inactive); in test [7], 12.8% (inactive); in test [8], 16.1% (inactive). For the same compound, the inhibition of aggregation in test [2] was 15.5% (inactive). Further, the nuclei count in test [2] was determined as 86.7%; in test [3], 101%. The values for the fluorescence slope in test [4] and in test [6] were -0.523 (inactive) and 0.00358 (inactive), respectively. The NADPH fluorescence slope in test [5] is -0.000154 (inactive).
`CCOC(=O)N1CCC(NC(=O)c2ccc3nc(N4CCOCC4)sc3c2)CC1`: the cell count in test [1] stood at 585. Also, the inhibition is 2.2% (inactive) in test [1], 36% (inactive) in test [3], 12.9% (inactive) in test [7] and 12.3% (inactive) in test [8]. For the same compound, the inhibition of aggregation in test [2] was 0% (inactive). In addition, the nuclei count in test [2] was found to be 112%; in test [3], 90.8%. Also, the fluorescence slope in test [4] was -0.591 (inactive); in test [6] it was 0.00698 (inactive). The NADPH fluorescence slope in test [5] is 1.8e-05 (inactive).
In the case of `CCNC(=O)CC(=O)Nc1ccccc1C(=O)O`, the cell count in test [1] amounted to 725. Besides, the inhibition was -14.7% (inactive) in test [1], -35.3% (inactive) in test [3], 17.2% (inactive) in test [7] and 16.6% (inactive) in test [8]. In test [2], the inhibition of aggregation was 11.3% (inactive). The nuclei count in test [2] was 90.3%; in test [3] it was 118%. Also, the fluorescence slope was -0.282 (inactive) in test [4] and 0.00586 (inactive) in test [6]. For the same compound, the NADPH fluorescence slope in test [5] is -2.6e-05 (inactive).
With `O=C(c1ccc(Cl)cc1)C1CCN(C(=O)NC2CCCCC2)CC1`, the cell count in test [1] came to 456. The inhibition is -15% (inactive) in test [1], -37.3% (inactive) in test [3], 4.14% (inactive) in test [7] and -12.4% (inactive) in test [8]. For the same compound, in test [2], the inhibition of aggregation is 13.9% (inactive). The figures for the nuclei count in test [2] and in test [3] were 86.5% and 104%, respectively. For the same compound, the fluorescence slope is -0.541 (inactive) in test [4] and 0.00452 (inactive) in test [6]. Besides, the NADPH fluorescence slope in test [5] is -1.3e-05 (inactive).
`COc1ccc(N2CCN(C(=O)CSc3nnc(Cn4nnc5ccccc54)n3C)CC2)cc1`: in test [1], the cell count stood at 525. Moreover, the inhibition in test [1] was 5.7% (inactive); in test [3], -48.7% (inactive); in test [7] it was -9.14% (inactive); in test [8], -5.63% (inactive). In test [2], the inhibition of aggregation was -2.8% (inactive). Besides, the nuclei count in test [2] is 103%; in test [3], 101%. Moreover, the fluorescence slope in test [4] was -0.578 (inactive); in test [6], 0.0066 (inactive). Besides, the NADPH fluorescence slope in test [5] was -2.5e-05 (inactive).
With `Cc1cc(C)c2nc(N)sc2c1`, the cell count in test [1] turned out to be 615. Besides, the inhibition in test [1] is 6.3% (inactive); in test [3], 16% (inactive); in test [7], -28.1% (inactive); in test [8] it was -46.7% (inactive). The inhibition of aggregation in test [2] was 31.1% (inactive). Further, the nuclei count in test [2] was 67.2%; in test [3], 107%. The fluorescence slope in test [4] is -0.281 (inactive); in test [6], 0.00618 (inactive). Besides, the NADPH fluorescence slope in test [5] was -1.5e-05 (inactive).
As for `O=C(NC12CC3CC(CC(C3)C1)C2)C1CCCN1C(=O)NC1CCCCC1` (centres undefined), the cell count in test [1] is 559. In addition, the inhibition in test [1] is -1.3% (inactive); in test [3], -17.6% (inactive); in test [7] it was -2.83% (inactive); in test [8], 28.4% (inactive). Moreover, in test [2], the inhibition of aggregation was 15.8% (inactive). Besides, the figures for the nuclei count in test [2] and in test [3] were 96.2% and 110%, respectively. In addition, the values for the fluorescence slope in test [4] and in test [6] were -0.284 (inactive) and 0.00682 (inactive), respectively. For the same compound, the NADPH fluorescence slope in test [5] is -3.2e-05 (inactive).
Turning to `Cc1occc1C(=O)Nc1cccc2ccccc12`, the cell count in test [1] was determined as 670. For the same compound, the inhibition in test [1] is 5.2% (inactive); in test [3], -185% (inactive); in test [7], -27.7% (inactive); in test [8] it was -86.3% (inactive). For the same compound, the inhibition of aggregation in test [2] is 16.6% (inactive). Moreover, the values for the nuclei count in test [2] and in test [3] were 97.2% and 100%, respectively. Further, the fluorescence slope in test [4] is -0.546 (inactive); in test [6], 0.00507 (inactive). Also, in test [5], the NADPH fluorescence slope was 7.3e-06 (inactive).
For the compound `NC(=O)c1nsnc1-c1ccccc1O`, the cell count in test [1] amounted to 504. For the same compound, the inhibition is -9.3% (inactive) in test [1], 20.3% (inactive) in test [3], -10.2% (inactive) in test [7] and -7.73% (inactive) in test [8]. Further, the inhibition of aggregation in test [2] is -3.4% (inactive). Moreover, the nuclei count was determined as 107% in test [2] and 100% in test [3]. Also, the fluorescence slope in test [4] was -0.531 (inactive); in test [6] it was 0.00622 (inactive). Moreover, in test [5], the NADPH fluorescence slope was 0.0001 (inactive).
